ChEMBL document CHEMBL1145888, “Prazosin-related compounds. Effect of transforming the piperazinylquinazoline moiety into an aminomethyltetrahydroacridine system on the affinity for alpha1-adrenoreceptors” (J Med Chem, 2003)

Tests used:
[1] = biological target: T1, Alpha-1A adrenergic receptor (Rattus norvegicus) (UniProt P43140); settings: Vas deferens
T1 sequence (whole entry): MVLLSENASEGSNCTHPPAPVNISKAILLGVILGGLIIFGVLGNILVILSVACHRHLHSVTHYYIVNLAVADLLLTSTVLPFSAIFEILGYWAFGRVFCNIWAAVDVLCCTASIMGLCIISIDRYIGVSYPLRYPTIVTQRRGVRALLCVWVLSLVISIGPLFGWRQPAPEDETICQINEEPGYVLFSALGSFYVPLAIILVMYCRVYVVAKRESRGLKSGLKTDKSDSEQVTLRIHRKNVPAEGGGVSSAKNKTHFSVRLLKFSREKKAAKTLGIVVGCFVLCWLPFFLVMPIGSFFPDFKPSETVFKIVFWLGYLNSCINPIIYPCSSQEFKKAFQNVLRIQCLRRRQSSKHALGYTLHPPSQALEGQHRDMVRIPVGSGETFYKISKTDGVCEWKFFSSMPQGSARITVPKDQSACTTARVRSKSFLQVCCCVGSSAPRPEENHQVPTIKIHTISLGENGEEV

[2] = biological target: T2, Alpha-1D adrenergic receptor (Rattus norvegicus) (UniProt P23944); test: Affinity was evaluated against Alpha-1D adrenergic receptor in isolated rat aorta expressed as pKB; type: tissue-based
T2 sequence (whole entry): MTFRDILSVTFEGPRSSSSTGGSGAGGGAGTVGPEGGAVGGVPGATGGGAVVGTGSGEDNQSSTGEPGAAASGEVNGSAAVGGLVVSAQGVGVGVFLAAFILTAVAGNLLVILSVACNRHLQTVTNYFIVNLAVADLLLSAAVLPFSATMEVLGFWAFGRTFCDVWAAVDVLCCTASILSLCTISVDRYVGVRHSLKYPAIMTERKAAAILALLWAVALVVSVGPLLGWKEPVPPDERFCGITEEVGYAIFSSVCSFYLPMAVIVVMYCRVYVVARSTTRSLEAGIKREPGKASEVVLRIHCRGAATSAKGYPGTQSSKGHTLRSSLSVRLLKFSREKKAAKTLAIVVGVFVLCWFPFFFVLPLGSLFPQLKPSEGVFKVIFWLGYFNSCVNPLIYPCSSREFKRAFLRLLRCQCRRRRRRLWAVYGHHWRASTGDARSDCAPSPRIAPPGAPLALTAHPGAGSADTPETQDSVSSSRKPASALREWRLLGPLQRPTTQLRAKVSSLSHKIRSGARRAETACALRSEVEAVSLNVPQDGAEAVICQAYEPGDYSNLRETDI
Outline: (§1)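 Isolated rat tissue; isometric contractions recorded via force transducer, with parallel tissues receiving no antagonist to check for sensitivity drift. A control agonist cumulative concentration-response curve was run, then antagonist equilibrated 30 min before a repeat curve. Responses were taken as % of the control maximum. pKB (±SE) was calculated by van Rossum at one concentration (0.1-10 µM range), each tested 4-5 times.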

[3] = biological target: T3, Alpha-1B adrenergic receptor (Homo sapiens, UniProt P35368); test: Binding affinity measured in CHO cells expressing human cloned Alpha-1B adrenergic receptor expressed as pKi; type: cell-based
T3 sequence (P35368 whole entry): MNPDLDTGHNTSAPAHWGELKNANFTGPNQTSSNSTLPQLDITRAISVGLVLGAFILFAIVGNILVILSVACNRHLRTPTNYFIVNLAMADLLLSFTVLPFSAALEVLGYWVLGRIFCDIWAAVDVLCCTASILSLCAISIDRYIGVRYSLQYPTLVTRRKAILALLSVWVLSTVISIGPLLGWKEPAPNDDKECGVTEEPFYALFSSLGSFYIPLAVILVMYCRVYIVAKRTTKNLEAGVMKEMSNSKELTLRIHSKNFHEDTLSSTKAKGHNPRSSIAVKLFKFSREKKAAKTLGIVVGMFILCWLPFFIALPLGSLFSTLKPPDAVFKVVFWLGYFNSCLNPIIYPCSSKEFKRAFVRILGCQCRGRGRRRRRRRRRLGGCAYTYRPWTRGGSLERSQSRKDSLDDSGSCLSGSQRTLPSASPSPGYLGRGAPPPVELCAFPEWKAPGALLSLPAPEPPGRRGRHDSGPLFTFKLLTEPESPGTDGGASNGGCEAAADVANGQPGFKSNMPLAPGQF

[4] = biological target: T4, Alpha-1B adrenergic receptor (Rattus norvegicus) (UniProt P15823); test: Affinity was evaluated against Alpha-1B adrenoceptor in isolated rat spleen expressed as pKB; type: tissue-based
T4 sequence (whole entry): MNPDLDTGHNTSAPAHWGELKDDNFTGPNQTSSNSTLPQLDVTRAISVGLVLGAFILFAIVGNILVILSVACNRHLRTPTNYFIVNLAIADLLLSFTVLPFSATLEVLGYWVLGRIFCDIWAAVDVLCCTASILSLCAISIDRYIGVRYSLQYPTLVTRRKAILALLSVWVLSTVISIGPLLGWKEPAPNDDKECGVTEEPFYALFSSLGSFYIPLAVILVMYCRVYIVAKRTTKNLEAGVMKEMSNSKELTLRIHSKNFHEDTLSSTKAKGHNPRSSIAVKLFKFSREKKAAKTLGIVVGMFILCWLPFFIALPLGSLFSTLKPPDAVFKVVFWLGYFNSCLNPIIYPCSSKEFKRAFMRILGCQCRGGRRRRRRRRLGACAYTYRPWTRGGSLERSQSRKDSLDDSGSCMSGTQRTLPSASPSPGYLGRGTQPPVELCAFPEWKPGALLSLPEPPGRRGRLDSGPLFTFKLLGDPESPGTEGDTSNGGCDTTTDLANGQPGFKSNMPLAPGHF
Outline: as §1

[5] = biological target: T5, Alpha-1A adrenergic receptor (Homo sapiens, UniProt P35348); test: Binding affinity measured in CHO cells expressing human cloned Alpha-1A adrenergic receptor expressed as pKi; type: cell-based
T5 sequence (P35348 whole entry): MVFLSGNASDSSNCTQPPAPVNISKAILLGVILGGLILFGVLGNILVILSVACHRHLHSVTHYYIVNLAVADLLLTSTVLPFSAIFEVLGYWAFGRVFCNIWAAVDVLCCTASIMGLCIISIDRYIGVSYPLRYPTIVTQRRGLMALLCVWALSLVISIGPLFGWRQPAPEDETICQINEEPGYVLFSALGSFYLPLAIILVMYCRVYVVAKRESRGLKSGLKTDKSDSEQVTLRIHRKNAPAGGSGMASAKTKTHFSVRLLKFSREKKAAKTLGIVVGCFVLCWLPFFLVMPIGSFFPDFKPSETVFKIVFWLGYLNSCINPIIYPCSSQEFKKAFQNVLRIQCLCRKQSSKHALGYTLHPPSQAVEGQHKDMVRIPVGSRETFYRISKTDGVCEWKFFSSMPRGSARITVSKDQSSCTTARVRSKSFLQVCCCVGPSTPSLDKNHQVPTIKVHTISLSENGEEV

[6] = biological target: T6, Alpha-1D adrenergic receptor (Homo sapiens, UniProt P25100); test: Binding affinity measured in CHO cells expressing human cloned Alpha-1D adrenergic receptor expressed as pKi; type: cell-based
T6 sequence (P25100 whole entry): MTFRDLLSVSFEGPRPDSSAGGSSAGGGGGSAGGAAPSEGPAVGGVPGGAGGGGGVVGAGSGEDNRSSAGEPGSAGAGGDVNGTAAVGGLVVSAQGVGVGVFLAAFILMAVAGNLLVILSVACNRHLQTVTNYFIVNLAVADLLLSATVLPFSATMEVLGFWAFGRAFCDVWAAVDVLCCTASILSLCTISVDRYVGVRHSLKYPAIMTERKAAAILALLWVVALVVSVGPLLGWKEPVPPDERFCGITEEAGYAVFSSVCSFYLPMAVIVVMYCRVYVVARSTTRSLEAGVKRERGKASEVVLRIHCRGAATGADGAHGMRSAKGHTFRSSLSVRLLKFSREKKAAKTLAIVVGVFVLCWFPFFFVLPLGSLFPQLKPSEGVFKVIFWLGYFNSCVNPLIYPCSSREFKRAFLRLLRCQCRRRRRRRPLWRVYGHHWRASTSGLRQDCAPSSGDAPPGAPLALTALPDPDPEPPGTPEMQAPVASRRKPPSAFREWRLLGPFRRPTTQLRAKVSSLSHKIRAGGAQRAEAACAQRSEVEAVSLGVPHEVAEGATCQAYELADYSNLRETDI

[7] = biological target: T2, Alpha-1D adrenergic receptor (Rattus norvegicus); settings: Aorta
[8] = biological target: T4, Alpha-1B adrenergic receptor (Rattus norvegicus); test: Affinity was evaluated against Alpha-1B adrenergic receptor in isolated rat spleen expressed as pKB; type: tissue-based
Outline: as §1

SMILES | pKB [1] | pKB [2] | Ki [3] | pKB [4] | Ki [5] | Ki [6] | pKB [7] | pKB [8]
COc1cc2nc3c(c(N)c2cc1OC)CCC(CNC(=O)c1ccccc1C(F)(F)F)C3 (configuration not stated) | 6.47 | 6.85 | 7.41 nM | 7.33 | 288 nM | 24.5 nM | – | –
COc1cccc(OC)c1OCCNCC1COc2ccccc2O1 (configuration not stated) | 9.48 | – | – | 8.2 | – | – | 8.85 | –
COc1cc2nc3c(c(N)c2cc1OC)CCC(CNCCOc1c(OC)cccc1OC)C3 (configuration not stated) | 5.7 | – | 39.8 nM | 7.2 | 977 nM | 200 nM | 6.39 | –
COc1cc2nc3c(c(N)c2cc1OC)CCC(CNC(=O)c1cccc(C(F)(F)F)c1)C3 (configuration not stated) | 7.16 | 7.58 | 12.6 nM | 7.36 | 31.6 nM | 25.1 nM | – | –
COc1cc2nc3c(c(N)c2cc1OC)CCC(CNC(=O)c1ccco1)C3 (configuration not stated) | 6.52 | – | 12.3 nM | – | 95.5 nM | 15.8 nM | 7.47 | 7.3
COc1cc2nc3c(c(N)c2cc1OC)CCC(CNC(=O)c1ccccc1)C3 (configuration not stated) | 6.67 | 6.63 | – | 7.19 | – | – | – | –
COc1cc2nc3c(c(N)c2cc1OC)CC(CNC(=O)c1ccco1)C3 (configuration not stated) | 6.26 | 6.11 | 79.4 nM | 6.82 | 158 nM | 200 nM | – | –
COc1cc2nc3c(c(O)c2cc1OC)CCC(CNCCOc1c(OC)cccc1OC)C3 (configuration not stated) | 6.24 | 5.92 | 219 nM | 7.05 | 1700 nM | 389 nM | – | –
COc1cc2nc3c(c(N)c2cc1OC)CCCC(CNC(=O)c1ccco1)C3 (configuration not stated) | 6.34 | – | – | 6.92 | – | – | 6.94 | –
COc1cc2nc3c(c(O)c2cc1OC)CCC(CNC(=O)c1ccco1)C3 (configuration not stated) | 5.76 | – | 295 nM | 6.95 | 2570 nM | 1150 nM | 6.41 | –
COc1cc2nc3c(c(N)c2cc1OC)CCC(CNC(=O)c1ccc(C(F)(F)F)cc1)C3 (configuration not stated) | 6.08 | 6.67 | 8.91 nM | 7.2 | 85.1 nM | 19.1 nM | – | –
